From ChEMBL document CHEMBL1914440, “Discovery of potent, selective, and orally bioavailable alkynylphenoxyacetic acid CRTH2 (DP2) receptor antagonists for the treatment of allergic inflammatory diseases” (J Med Chem, 2011)
pKi: −log10 of the molar value. ≈ marks a conversion by molar mass, not a printed value. Calls of active or inactive are those of the source. The calls are words filed in the database; no cut-off is given here.

Assays:
[1] = molecular target: T1, Prostaglandin D2 receptor 2 (Homo sapiens, UniProt Q9Y5Y4); assay: Displacement of [3H]PGD2 from human CRTH2 expressed in chinese hamster CHO cells by liquid scintillation counting; assay type: cell-based
T1 sequence (Q9Y5Y4 whole entry): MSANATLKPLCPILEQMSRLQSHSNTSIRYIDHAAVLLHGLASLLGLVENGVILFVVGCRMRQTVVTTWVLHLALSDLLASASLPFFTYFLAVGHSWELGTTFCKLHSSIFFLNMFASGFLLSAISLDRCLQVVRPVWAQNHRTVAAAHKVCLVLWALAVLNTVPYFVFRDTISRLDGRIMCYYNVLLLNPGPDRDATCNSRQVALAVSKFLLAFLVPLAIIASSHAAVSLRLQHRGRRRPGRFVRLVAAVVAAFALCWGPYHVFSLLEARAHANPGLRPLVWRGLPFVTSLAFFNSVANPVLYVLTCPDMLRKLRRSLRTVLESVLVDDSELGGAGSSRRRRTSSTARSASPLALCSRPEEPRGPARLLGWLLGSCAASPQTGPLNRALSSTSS
How it was run: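 Scintillation proximity competition assay: 2–5 μg human CRTH2 cell membranes, 1.5 nM [3H]PGD2, WGA-SPA beads, 10 mM HEPES/KOH pH 7.4, 10 mM MnCl2, protease inhibitors, 1% DMSO; 90 min, room temperature, shaking. Nonspecific binding defined with 1 μM PGD2. Ki by Cheng–Prusoff, mean of ≥3 independent dose–response experiments.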

[2] = molecular target: T2, Prostaglandin D2 receptor 2 (Homo sapiens) (UniProt Q9Y5Y4); assay: Partial agonist activity at human CRTH2 expressed in chinese hamster CHO cells by cellular dielectric spectroscopy relative to PGD2; assay type: functional, cell-based
T2 sequence (whole entry): T1 sequence (Q9Y5Y4 whole entry)
How it was run: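 CHO-CRTH2 cells seeded at 100000/well, grown 24 h at 37 °C, washed into HBSS/10 mM HEPES pH 7.4 with 1% DMSO; impedance recorded. Agonism: compound alone, 25 min read. Antagonism: PGD2 at EC80 added to cell–compound mixture, 25 min read. Run with 0.1% BSA.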

[3] = Percentage unbound in mouse plasma; assay type: ADME, cell-free
[4] = Intrinsic clearance in rat liver microsomes assessed per mg of protein at 1 uM by LC/MS/MS analysis; assay type: ADME, Microsome
[5] = Clearance in BALB/c mouse at 5 mg/kg, po by LC/MS/MS analysis; assay type: ADME, organism-based; set-up: dose 5 mg/kg, route oral; conditions: in vivo
[6] = Half life in BALB/c mouse at 1 mg/kg, iv and 5 mg/kg, po by LC/MS/MS analysis; assay type: ADME, organism-based; conditions: in vivo
[7] = Apparent permeability across human Caco2 cells at 1 uM after 2 hrs by LC/MS/MS analysis; assay type: ADME, cell-based; conditions: Caco-2
[8] = Half life in Sprague-Dawley rat at 1 mg/kg, iv and 5 mg/kg, po by LC/MS/MS analysis; assay type: ADME, organism-based; conditions: in vivo
[9] = Thermodynamic solubility of the compound in 50 mM phosphate buffered saline at pH 7.4; assay type: physicochemical; conditions: read-out: Therm_solubility
How it was run: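 Thermodynamic solubility measured in 50 mM PBS at pH 7.4.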

[10] = Percentage unbound in human plasma; assay type: ADME, cell-free
[11] = Intrinsic clearance in human liver microsomes assessed per mg of protein at 1 uM by LC/MS/MS analysis; assay type: ADME, Microsome
[12] = Percentage unbound in rat plasma; assay type: ADME, cell-free
[13] = Oral bioavailability in BALB/c mouse at 5 mg/kg by LC/MS/MS analysis; assay type: ADME, organism-based; conditions: in vivo
How it was run: (§1)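 Mouse PK after a 5 mg/kg oral dose.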

[14] = AUC in BALB/c mouse at 1 mg/kg, po; assay type: ADME, organism-based; set-up: dose 1 mg/kg, route oral; conditions: plasma
[15] = AUC in BALB/c mouse at 5 mg/kg, po; assay type: ADME, organism-based; set-up: dose 5 mg/kg, route oral; conditions: plasma; how it was run: as §1

SMILES | pKi [1] | Emax [2] | fraction unbound [3] | CL/F [5] | fraction unbound [10] | fraction unbound [12] | bioavailability [13] | other results
CCCS(=O)(=O)c1cccc(C#Cc2cc(C#N)ccc2OCC(=O)O)c1 | 7.68 | 30% |  |  |  |  |  | 
CCCS(=O)(=O)c1cccc(C#Cc2cc(Cl)ccc2OCC(=O)O)c1 | 8.05 |  | 0.024 | 5 mL/min/kg | 0.008 | 0.01 |  | microsomal CLint at 1 µM [4]: < 10 µL/min/mg; half-life [6]: 2.2 h; Papp at 2 h, 1 µM [7]: 11.8 ×10⁻⁶ cm/s; half-life [8]: 4.4 h; solubility thermodynamic [9]: 760 µg/mL (≈ 1930 µM); microsomal CLint at 1 µM [11]: 11 µL/min/mg
CS(=O)(=O)c1cccc(C#Cc2cc(Cl)ccc2OCC(=O)O)c1 | 7.82 | 10% |  |  |  |  |  | 

These reach a higher pKi [1]. Values come first.

pKi [1] | Emax [2] | fraction unbound [3] | CL/F [5] | fraction unbound [10] | fraction unbound [12] | bioavailability [13] | SMILES | other results
8.15 |  |  | 18.3 mL/min/kg |  |  | 24% | CCCS(=O)(=O)c1ccc(C)c(C#Cc2cc(C#N)ccc2OCC(=O)O)c1 | Activity [2]: inactive; AUC [15]: 1370 ng·h/mL
8.46 |  | 0.025 | 11.7 mL/min/kg | 0.007 | 0.003 | 141% | CS(=O)(=O)c1ccc(Cl)c(C#Cc2cc(Cl)ccc2OCC(=O)O)c1 | AUC [14]: 1390 ng·h/mL
